Test results: PubChem BioAssay AID504383 (The Scripps Research Institute Molecular Screening Center, 2011)
The whole screen tested about 2,500 compounds, of which about 1,200 (48%) were called active.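 How the source made its calls: active means mean activation above the low control average plus 3 SD, as set in the primary screen (cut at about 12% in these data); inactive means the rest.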 The set was probably picked from earlier hits. The list shows a part of the results.

target: Troponin I, cardiac muscle (Homo sapiens) + Troponin T, cardiac muscle (Homo sapiens) + Troponin C, slow skeletal and cardiac muscles (Homo sapiens) (UniProt P19429+P45379+P63316); assay: cardiac RTF calcium sensitivity activators, confirmation, biochemical, IANBD-TnC fluorescence, triplicate (AID 504383); details: IANBD-labeled cardiac RTF, Ca2+ sensitivity fluorescence; at 7.2 µM; active compounds read high; scaled from EC20 to saturating calcium; tested at EC20 calcium, 0.472 mM;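 further: 0% = DMSO at 0.472 mM calcium and 100% = DMSO at 2.9 mM calcium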
Procedure, shortened: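 System: Labelled thin filament complex | Technique: Filament fluorescence intensity | Benchmarks: Low control EC20 calcium, high control EC100 calcium | Timing: 15 min at 25 °C | Compound dosing: One dose, 7.2 µM nominal | Probe or stimulus: Ca2+ 0.472 mM, EC20 level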

activation, inactive:
CN1C=CC2=C(C#N)C(N)C(C#N)(C#N)[C@H](c3ccccc3)[C@H]2C1 (some centres not stated) 6.1%
C=CCn1cc(/C=C/c2cc[n+](C)cc2)c2ccccc21 5.8%
COc1cc(/C=C2\Oc3cc(O)ccc3C2=O)ccc1O -0.13%
Cc1nc(NC(=O)c2ccccc2[N+](=O)[O-])sc1C(=O)N(C)C 11.2%
CC1(OC(=O)CCc2ccccc2)C(=O)C=C2C=C(c3ccc(C#N)cc3)N(C3CCCC3)C=C2C1=O (configuration not stated) 5.7%
COc1ccc(C(Nc2ccc(S(=O)(=O)NCC3CCCO3)cc2)C(=O)NC(C)(C)C)cc1OC (configuration not stated) 9.44%
CN1CCCc2cc3c(C(F)(F)F)cc(=O)oc3nc21 10.7%
O=C(NN1C(=O)/C(=C/c2ccc(O)cc2)SC1=S)c1ccccc1O 9.61%
CCN(CC(=O)Nc1c(F)cccc1F)C(=O)CNC(=O)COc1ccccc1 -0.22%
CSCC(O)Cn1ncc2ccccc2c1=O (configuration not stated) 5.97%
O=C(CN1CCc2ccccc2C1)Nc1cc(S(=O)(=O)N2CCOCC2)ccc1N1CCOCC1 8.9%
COC1C(CO)OC(n2c3c(Cl)cccc3c3c4c(c5c6cccc(Cl)c6[nH]c5c32)C(=O)NC4=O)C(O)C1O (configuration not stated) 2.74%
CC(O)Cc1cn([C@@H](CCCCN)C(=O)N2CCNCC2)nn1 (some centres not stated) 2.6%
Cc1ccc(C2C3CN(C(C)C)CC=C3C(C#N)=C(N)C2(C#N)C#N)cc1 (configuration not stated) 9.22%
Cc1ccc(C(=O)N/C(=C/c2ccc(-c3ccc([N+](=O)[O-])cc3)o2)C(=O)NCCCN(C)C)cc1 5.11%
COc1cccc(N=C2NC(=O)/C(=C/c3cc([N+](=O)[O-])ccc3O)S2)c1 9.82%
Nc1ccc2c3c(cccc13)C(=O)N(c1ccccc1)C2=O 10.9%
O=c1c(/C=C(\O)c2ccc(F)cc2)nc2ccccc2n1-c1ccccc1 6.91%
Cc1cc(O)c(CN(C)C)c2c1C(=O)/C(=C/c1ccco1)O2 8.55%
Cc1ccccc1C(=O)c1cccn1CC(=O)NCCCN1CC(C)CC(C)C1 (configuration not stated) 5.75%
COc1cccc(CN2CCNC(=O)C2CC(=O)N(C)Cc2cnccn2)c1OC (configuration not stated) 7.66%
CCOC(=O)C1=C(C)N=c2s/c(=C/c3ccc(OCC(=O)O)cc3)c(=O)n2C1c1ccc(SC)cc1 (configuration not stated) 5.43%
CC(C)N1CC=C2C(C#N)=C(N)C(C#N)(C#N)C(c3ccccc3)C2C1 (configuration not stated) 6.28%
CC1CN(CCCCOc2ccc3ccccc3c2)CC(C)O1 (configuration not stated) 7.54%
COc1cccc(C2C=C(c3ccc(Br)s3)Nc3ncnn32)c1OC (configuration not stated) 5.02%
CCC12CN3CCN(CC(C3)/C1=N\NC(=O)Nc1ccccc1)C2 4.76%
CCNC(=S)N/N=C/c1sc(N2CCCCC2)nc1-c1cccs1 1.11%
Cc1ccc(/C=C/c2ccc(N(C)C)cc2)[n+](C)c1 9.58%
CC(C)(C)c1ccc(C(=O)Nc2cccc3ncccc23)cc1 10.2%
COc1ccc(NC(=O)C(c2ccc(C)cc2)N(C)C(=O)Cc2cccs2)cc1 (configuration not stated) 6.31%
Cc1ccc(C)c(OCCN2C(=O)NC3(CCc4ccccc4C3)C2=O)c1 (configuration not stated) 2.13%
CCN(CC)c1ccc2cc(C(C)=O)c(=O)oc2c1 0.78%
Cc1ccccc1NC(=O)c1nnn(-c2ccc3c(c2)OCCO3)c1N 5.33%
CCCN1CC=C2C(C#N)=C(N)C(C#N)(C#N)C(c3cccc(OC)c3OC)C2C1 (configuration not stated) 0.08%
Nc1cccc(N2C(=O)c3cccc4c(N)ccc(c34)C2=O)c1 8.12%
CC(C)(C)c1cc[n+](-c2[nH]c(=O)sc2/C=N/NC([S-])=Nc2ccccc2)cc1 5.34%
CN1CCc2c(sc3c2C(=O)NC(c2cccs2)N3)C1 (configuration not stated) 9.65%
O=[N+]([O-])c1ccc(N/N=C/c2ccc(OCc3cccc4ccccc34)cc2)nc1 8.03%
COc1ccccc1NS(=O)(=O)c1ccccc1C#N 3.34%
C/C(=N\NC(=O)c1ccccc1)c1ccc(NC(=O)c2cccs2)cc1 3.16%
COc1ccc(/C=N/NC(=O)C(Cc2c[nH]c3ccccc23)NC(=O)OCC(C)C)cc1[N+](=O)[O-] (configuration not stated) 7.99%
CCOC(=O)c1c(NC(=O)CSc2nc3cc(Cl)ccc3c(=O)n2Cc2ccco2)sc(C(=O)N(C)C)c1C 9.02%
O=C(O)c1cc(-c2ccc(/C=C3/SC(=S)N(Cc4ccccc4)C3=O)o2)ccc1Cl 5.81%
Cc1noc(C)c1S(=O)(=O)N(C)C[C@H]1Oc2ccc(NC(=O)CCC(F)(F)F)cc2C(=O)N([C@H](C)CO)C[C@@H]1C 10.2%
O=C(O)c1cccc2c1C(=O)c1ccc(N3CCCC3)cc1S2(=O)=O 6.28%
Cc1nnc(-c2ccccc2)c(=O)n1/N=C/c1c(O)ccc2ccccc12 5.78%
Cc1cc(C)cc(C(=O)NC(CC(N)=O)c2ccc(N3CCCCCC3)c([N+](=O)[O-])c2)c1 (configuration not stated) 3.03%
C=CCn1c(SCC(=O)Nc2nccs2)nnc1-c1ccco1 7.96%
CCN1C/C(=C/c2ccc(N3CCOCC3)cc2)C(=O)/C(=C/c2ccc(N3CCOCC3)cc2)C1 4.14%
CC(=O)c1sc2nc(-c3cccs3)cc(C(F)(F)F)c2c1N -0.48%
NC(=O)c1cc2ccc(O)cc2oc1=NCc1ccccc1 6.57%
Cc1nc(NC(=O)C(Cl)Cl)sc1C(=O)N(C)C 8.86%
COC(=O)C1CSc2[nH]c(=O)sc2C1c1ccccc1 (configuration not stated) 8.86%

activation, active:
O=C(c1ccc(COc2ccccc2Br)o1)N1N=C(C(F)F)CC1(O)C(F)F (configuration not stated) 34.5%
O=C(O)/C=C/C(=O)NCc1csc2ccccc12 278%
CCN(c1ccccc1)S(=O)(=O)c1ccc(OC)c(NC(=O)Cn2cnc3c2c(=O)n(C)c(=O)n3C)c1 18.8%
CC(=O)c1ccc(NC(=O)C2CCCN(S(=O)(=O)c3c(C)[nH]c(=O)[nH]c3=O)C2)cc1 (configuration not stated) 58.6%
O=C1c2ccccc2C(=O)N1c1ccc(Cc2ccncc2)cc1 18.1%
Cc1cccc(/C=N/n2c(-c3ccncc3)n[nH]c2=S)c1 39.4%
O=C(O)c1ccc(NC(=S)NC(=O)c2ccc(-c3ccccc3)cc2)cc1 78.4%
COc1ccc(N(C)S(=O)(=O)c2ccc(Cl)c(C(=O)NCCc3ccc(Cl)cc3)c2)cc1 89%
O=C(CSC1=NS(=O)(=O)c2ccccc2N1)N1CCCCC1 68.3%
Cc1ccccc1-n1c(O)c(/C=C/C=Nc2ccccc2)c(=O)[nH]c1=O 19.4%
COc1ccc(C(=O)NCC(=O)N2CCN(C(=O)c3ccco3)CC2)cc1OC 47.6%
CCN1C(=O)[C@@H]2[C@@H](c3ccc(-c4cccc(Cl)c4)cc3)N3CCC[C@@]3(C(=O)OC)[C@@H]2C1=O 14%
CCN1C(=O)/C(=C/C=C2/CCCN2C)OC1=S 12.9%
CCCCC(=O)Nc1ccc(C(=O)Nc2ccc(OC)cc2[N+](=O)[O-])cc1 13.3%
CSc1nnc(N(CCC#N)CCC#N)s1 35.1%
CCn1c(SCC(=O)c2ccc(Cl)cc2)nnc1C(C)C 13.2%
O=C(c1c[nH]c(C(=O)C(Cl)(Cl)Cl)c1)c1c(F)cccc1F 3920%
O=C(Nc1nccs1)C1CCN(S(=O)(=O)c2ccccc2)CC1 1030%
COc1cc(CCCN2C(=S)NC[C@@H]2CC2CCCCC2)cc(OC)c1OC 88.2%
Cc1cc(C)c2nc(NC(=O)C3CCCO3)sc2c1 (configuration not stated) 36.3%
Cc1ccc(CSc2nnc(SCC(=O)N/N=C/c3ccccc3OCC(=O)O)s2)cc1 15.5%
CCN1CCN(Cc2c(O)ccc3c2O/C(=C\C=C\c2ccccc2)C3=O)CC1 65.3%
CC(=O)Oc1ccc2c(c1)Oc1cc(OC(C)=O)ccc1C21OC(=O)c2ccccc21 49.7%
N#C/C(=C\c1ccc(-c2ccc(F)cc2)o1)C(=O)Nc1nc(-c2cccs2)cs1 81.8%
N#C/C(=C\c1ccc(N2CCOCC2)o1)C(=O)NC1CCCCC1 28.9%
Cc1cc(C(=O)COc2cccc3cccnc23)c(C)n1C 60.1%
CCOC(=O)/C(C#N)=C/c1ccc(N2CCN(Cc3ccccc3)CC2)cc1 285%
O=S(=O)(O)c1nc2ccccc2n1Cc1ccccc1 51.8%
C=CCN1C(=O)c2cccc3c(N4CCCCC4)ccc(c23)C1=O 15.9%
Cn1cccc1/C=C1\SC(=S)N(CC(=O)O)C1=O 14.1%
CC(C(=O)O)N1C(=O)/C(=C/c2cccn2C)SC1=S (configuration not stated) 23.1%
COc1ccc(/C=C2\SC(c3ccc(C)cc3)=NC2=O)cc1OC 12.9%
COc1ccc2[nH]c(C)c(CCN(Cc3cccs3)C(=S)Nc3ccc(F)cc3)c2c1 12.4%
CCN(CC)c1ccc(/C=C(/C#N)c2nc3ccccc3[nH]2)c(OC(C)C)c1 127%
O=C1NC(=NCc2ccccc2)S/C1=C\c1ccccc1 50.1%
CCCN(CCC)S(=O)(=O)c1ccc(C(=O)OCCN2C(=O)c3cccc4c(N5CCOCC5)ccc(c34)C2=O)cc1 16.2%
CCC(CC)C(=O)c1c[nH]c(C(=O)N2CCN(c3ccccc3F)CC2)c1 60.8%
O=C(CSCc1ccco1)NC1CCCC1 13.6%
O=C1NCCN1c1ncc([N+](=O)[O-])s1 19.6%
Cc1ccc(NC(=O)c2cc(C(=O)c3cc(Cl)ccc3O)cn(-c3ccc(C)cc3)c2=O)cc1 15.1%
COc1ccc(/C=N/NC(=O)c2cccc([N+](=O)[O-])c2)cc1O 15.3%
COc1ccc(N2CC(C(=O)Nc3nc(-c4ccccc4)c(C(C)=O)s3)CC2=O)c(OC)c1 (configuration not stated) 12.4%
N#C/C(=C/c1ccc(N2CCCCCC2)o1)c1cccc(F)c1 99.3%
O=C(Nc1ccccc1-c1ccccc1)c1ccc(Cl)c([N+](=O)[O-])c1 48.5%
